Compounds with a hit are over-represented: about 2.7% of the library has one in this group of screens.
sdo1 growth: growth rescue of sdo1-depleted yeast, primary screen, S. cerevisiae, bone marrow failure model | S. cerevisiae sdo1-depleted JHY4D growth rescue, OD600 30 h; active compounds read high; pdr5 snq2 efflux-pump mutant strain | z-score at 10 µM | actives 0.21% (n = 140,000);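 active means z-score above 3 at both the 24 hr and the 30 hr optical density reads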;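 further: z-score against mean and SD of all compound wells on the same plate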
Yeast life ext: compounds extending yeast replicative lifespan, primary screen, S. cerevisiae, OD615 | S. cerevisiae growth with nicotinamide; deaD strain in restrictive glucose medium | inhibition of the nicotinamide effect, % at 10 µM | actives 0.68% (n = 130,000);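 active means inhibition above a set limit, placed 3 SD over the median of all compounds, cut at about 26% in these data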;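 further: 0% = nicotinamide-treated wells and 100% = cells grown without nicotinamide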
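Assay system: engineered S. cerevisiae DeaD replicative-lifespan strain, galactose-grown log-phase cells; Buffer or medium: CSMM-D glucose medium, restrictive; Probe or stimulus: nicotinamide 1.5 mM; Compound: single dose 10 µM compound, 0.25% DMSO; Schedule: 4 h preincubation then 48 h treatment at 30 °C; Technique: OD615 measurement.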
RAM inhibit: inhibitors of the yeast RAM network, primary screen, dse1pr::URA3 reporter, 5-FOA selection; S. cerevisiae dse1pr::URA3 reporter, 5-FOA growth OD615, 2 d; analog-sensitive cbk1-as2 kinase mutant strain; inhibition, % at 50 µM; actives 1.8% (n = 190,000); AID 868, 2007;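 active means inhibition above a set limit, 3 SD over mean compound inhibition, cut at about 8.4% in these data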;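 further: 0% = DMSO-only wells with no growth and 100% = 10 µM 1-NA-PP1 full growth; inhibition rescues growth on 5-FOA so higher OD means more RAM inhibition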
Yeast growth inh: growth inhibitors of yeast BB579 in restrictive medium, primary screen, yeast lifespan-shortening project, S. cerevisiae | OD615, 48 h | inhibition, % at 10 µM | actives 0.51% (n = 140,000) | AID 804, 2007;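 active means inhibition above a set limit, 3 SD over the mean compound inhibition, cut at about 44% in these data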
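controls = amphotericin B 10 µg/mL, positive | assay system = DeaD yeast strain BB579 | schedule = 48 h compound exposure at 30 °C after 4 h preincubation | detection = OD615 turbidity measurement | medium = restrictive CSMM-D medium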
* hit, by the source's call; . = no result shown.

SMILES	sdo1 growth	Yeast life ext	RAM inhibit	Yeast growth inh
CCOc1ccc(OCCn2nnc3ccccc3c2=O)cc1	.	.	5.0	.
OCC1(CO)COC(c2ccccc2)=N1	.	.	0.4	.
Cc1ccc(N/C(C(Cl)=C(Cl)Cl)=C(/Cl)[N+](=O)[O-])c(C)c1	-0.19	48.2*	9.4*	-57.3
Brc1ccc(CSc2ccc3nnc(-c4ccccn4)n3n2)cc1	.	.	9.9*	.
CCNC(=O)/C(=C/c1cccc([N+](=O)[O-])c1)NC(=O)c1ccc(C)cc1	.	.	2.7	.
CN(C)c1ccc(S(=O)(=O)c2ccc(Cl)cc2)cc1	-0.68	70.9*	3.0	-11.8
Cn1c(N2CCOCC2)c(/C=N/OC(=O)c2ccc(F)cc2)c2ccccc21	-1	-23.4	1.3	85.4*
Cc1nnc(SCC(=O)NCc2ccc3c(c2)OCO3)s1	-0.2	-7.4	0.9	-43.0
CC(C)c1ccc(/C=C/C(=O)NCCCc2ccccc2)cc1	0.54	5.2	8.6*	-17.0
CCCc1nnc(NC(=O)OCC)s1	.	.	1.6	.
CC1CCN(C(=O)C(C)Sc2nc(-c3ccccc3)cc(C(F)(F)F)n2)CC1 (stereo not drawn)	-0.77	3.6	8.8*	-16.0
CN(C)C(CNC(=S)Nc1cccc(Cl)c1)c1cccnc1 (stereo not drawn)	.	.	1.6	.
CCOC(=O)c1ccc(N=Cc2nc(-c3ccccc3)oc2OC(C)=O)cc1	-0.12	-17.7	8.1	-21.7
N[C@@H](Cc1ccc(O)cc1)c1nnc([C@H](CC(=O)O)NC(=O)C2CCNCC2)o1	.	.	0.8	.
O=C(CN1C(=O)/C(=C\C=C\c2ccccc2)SC1=S)Nc1ccc(F)cc1	-0.44	5.0	9.7*	-27.6
Cn1c(COc2ccccc2)nnc1SCc1cc(=O)[nH]c2ccccc12	-0.63	43.8*	-0.1	-8.4
COc1ccc(NC(=O)c2ccc(-n3cccn3)nc2)c(OC)c1	-0.03	-12.8	1.9	-38.1
CCN(CC)CCNC(=O)c1cc2c(-c3ccc(Cl)cc3)nn(C)c2s1	1	-8.8	0.6	14.8
CCc1ccc(NC(=O)CCc2nc3ccccc3[nH]2)cc1	.	.	0.0	.
Cc1cccc(NC(=S)N(CCCN2CCOCC2)C(C)c2cc3ccccc3o2)c1C (stereo not drawn)	.	.	-0.2	.
O=C(C1CCCN(S(=O)(=O)c2ccccc2[N+](=O)[O-])C1)N1CCN(c2ccccc2)CC1 (stereo not drawn)	-1.12	-5.6	-0.1	-3.2
COc1ccccc1N/C(N)=N/c1nc(C(F)(F)F)cc(=O)[nH]1	.	.	3.8	.
Clc1cccc(NCc2nnc(SCc3ccc(Cl)cc3Cl)o2)c1	-1.67	.	8.4*	-17.8
COc1ccc(CCN2C(=O)c3[nH]nc(-c4ccccc4O)c3C2c2ccccc2)cc1OC (stereo not drawn)	2.28	-0.5	11.1*	-30.3
CC(=O)C1=C(O)CC(c2ccccc2)CC1=NCCc1c(C)[nH]c2ccc(C)cc12 (stereo not drawn)	-0.59	4.1	8.0	-11.5
SMILES	sdo1 growth	Yeast life ext	RAM inhibit	Yeast growth inh
CCNCCNC(=O)c1c(O)c2cccc3c2n(c1=O)CCC3	-1.49	70.1*	-0.6	-52.6
O=C(Nc1ccc2c(c1)OCCO2)N1CCN(Cc2ccccc2)CC1	.	.	1.0	.
COc1ncnc2c1oc1nc(C(C)C)c3c(c12)CC(C)(C)OC3	0.03	-12.8	2.8	-17.1
COC(=O)/C(=C1/Oc2ccc(C(C)(C)C)cc2S1)C(F)(F)F	0.01	8.9	3.4	-48.2
COCCCNC(=O)c1cc(C(=O)c2ccccc2Br)c[nH]1	.	.	0.0	.
CSc1nnc(Cn2c(=O)sc3ccccc32)n1C	0.66	-1.4	0.5	-12.8
COc1ccc(C(C)C)cc1S(=O)(=O)N1CC(C)OC(C)C1 (stereo not drawn)	.	.	0.6	.
COc1ccc(CNC(=O)CN(Cc2ccc(Cl)cc2)S(=O)(=O)c2ccccc2)cc1	-2.25	5.7	8.6*	-30.0
Clc1ccc(CN(CC2CCCO2)C(c2cccs2)c2nnnn2C2CCCC2)cc1 (stereo not drawn)	-0.36	-12.7	11.2*	-33.3
O=C(CN(Cc1ccccc1)S(=O)(=O)c1cccc(C(F)(F)F)c1)NC1CCCCC1	-1.25	10.0	8.8*	-41.3
Cc1cc(Cl)ccc1N=C1N=C(N)c2ccccc21	0.55	-3.8	8.9*	-26.3
CCOCC(=O)Nc1nc2c(s1)C(=O)CC(C)(C)C2	0.55	-13.0	1.7	45.0*
COc1cc(NS(=O)(=O)c2ccc(N/C=C(\C#N)c3nc4cc(Cl)ccc4o3)cc2)nc(OC)n1	-1.42	2.9	9.1*	-79.5
COc1ccc(C2CC(c3cccs3)=NN2C(=O)CSc2nc3ccccc3o2)cc1 (stereo not drawn)	0.14	-0.2	8.5*	-32.1
CCCC[C@@H]1C[C@H]1[C@@H](NC(=O)c1cccs1)c1ccc(Cl)cc1	-0.39	16.7	9.8*	-31.3
COc1ccccc1-n1nnnc1SCc1ccccc1	-0.57	-15.1	-0.1	-35.5
COc1ccc(O)c(CNc2ccccc2F)c1	.	.	0.1	.
CC(=O)Nc1ccc(C(=O)CSc2cc(C)c3cccc(C)c3n2)cc1	0.77	0.3	5.2	-20.4
O=C(CSc1nnc(Nc2ccccc2F)s1)Nc1cccc(S(=O)(=O)N2CCCCC2)c1	-0.22	1.1	10.2*	-26.0
COc1ccccc1-n1cc(C(=O)c2cc(Cl)ccc2O)cc(C#N)c1=O	.	.	9.7*	.
O=C(Nc1cccc(S(=O)(=O)Nc2ccccc2Cl)c1)c1ccc(Cl)nc1	0.32	3.7	4.1	-2.5
CCN1/C(=C(\O)c2ccccc2)C(=O)c2ccccc2S1(=O)=O	-1.1	-24.7	-2.0	100.0*
COc1cc2c3c(c1)/C(=C1/SC(NC(C)=O)=NC1=O)C(=O)N3C(C)(C)C=C2C	-0.17	-15.2	4.5	-71.9
CCc1c(C)[nH]n(-c2nc(-c3ccccc3)cs2)c1=O	.	.	0.0	.
CCCS(=O)(=O)c1c(S(=O)(=O)CCC)c2cnccn2c1C(=O)c1ccc(Cl)cc1	14.9*	-4.0	0.2	-18.0
SMILES	sdo1 growth	Yeast life ext	RAM inhibit	Yeast growth inh
COc1ccccc1-c1c(C)oc2cc(OC(=O)c3ccco3)ccc2c1=O	-0.24	32.1*	2.0	-20.6
CCOC(=O)C1(CC2CCCCO2)CCN(S(=O)(=O)c2ccsc2)CC1 (stereo not drawn)	.	.	-0.4	.
C/C(=N\Nc1ccc([N+](=O)[O-])cc1)c1cc2ccccc2o1	.	.	3.0	.
CCC(=O)NNC(=O)c1c(O)c2ccccc2[nH]c1=O	.	.	0.5	.
COc1ccc(C(=O)N2CCN(Cc3ccc4c(c3)OCO4)CC2)cc1[N+](=O)[O-]	.	.	-0.5	.
COc1ccc(S(=O)(=O)N(CC(=O)NC(C)C)Cc2ccccc2)cc1	-0.18	-6.1	1.2	-20.3
N#C/C(=C\c1ccc(-c2ccccc2)cc1)c1nc(-c2ccco2)cs1	0.42	2.4	8.4*	-50.0
